The array DNA melting data of Ke et al. (doi:10.1101/2024.01.08.574731)

Key:
[1] = melting temperature; fluorescence melt of hairpins on a sequencing array, two-state fit, raised by 9.35 °C to match UV melts; settings: sodium 0.088 M
In short: (§1)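 With Cy3 and quencher oligos annealed, library hairpins on a sequenced MiSeq flow cell were imaged for Cy3 fluorescence in 50 mM Na-HEPES pH 8.0, 25 mM NaCl, in 2.5 °C steps up to 60 °C. Melting temperature and folding enthalpy were derived from bootstrapped two-state fits of signals normalised to pre-quench Cy3 and to control constructs. Four replicates were combined by inverse variance, with fitted temperatures raised by 9.35 °C to match UV melts.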

[2] = folding enthalpy; higher = less favourable; fluorescence melt of hairpins on a sequencing array, two-state fit; settings: sodium 0.088 M
In short: as §1

Sequence | Tm [1] | folding enthalpy [2]
GATCGCAATTGCGATC ((((((....)))))) | 67.8 °C | -31.1 kcal/mol
GTAGCTCGAAAGAGTAC (((.(((....)))))) | 36.2 °C | -18.3 kcal/mol
GCACTGCGAAAGCAACGC ((..(((....)))..)) | 36.2 °C | -14.2 kcal/mol
GAAACTGGAAACGGTTTC (((((.(....).))))) | 44.5 °C | -34.5 kcal/mol
GCAGCGCGAAAGCTGTGC (((..((....))..))) | 44.8 °C | -18.8 kcal/mol
GAAGGTGGAAACGCTTTC (((.(.(....).).))) | 24.2 °C | -9.77 kcal/mol
TGGTCGAAAGACCA (((((....))))) | 66.8 °C | -19.1 kcal/mol
GGGTTCGAAAGAAAACCC ((((((....)))..))) | 42.2 °C | -23.8 kcal/mol
GTTTACGAAAGTAAAC ((((((....)))))) | 57.3 °C | -28.3 kcal/mol
GCGGCGCGAAAGCATCGC (((..((....))..))) | 61.4 °C | -22.6 kcal/mol
GGAGGACGAAAGTCATCC (((.(((....))).))) | 61.4 °C | -33.3 kcal/mol
GAACAGAAATGTTC (((((....))))) | 41.4 °C | -18.1 kcal/mol
GTGGTCGGAAACGACTAC ((.((((....)))).)) | 53.7 °C | -30 kcal/mol
GGCAGGGGAAACTCTGCC (((((.(....).))))) | 57 °C | -48.5 kcal/mol
GAACCCGAAAGGGTGTTC ((((((....)))..))) | 47.8 °C | -11.6 kcal/mol
GTTAGGGGAAACCCTAAC (((((((....))))))) | 57.9 °C | -40.5 kcal/mol
GGCCTCCCGAAAGGGGCC (((..(((....)))))) | 59.1 °C | -18.7 kcal/mol
GAAAGCGAAAGCTGATTC ((((((....)))..))) | 42 °C | -19.2 kcal/mol
GCCTTGGGAAACCAAGAC (.(((((....))))).) | 38.7 °C | -19.3 kcal/mol
GTGGGCGAAAGCCTCCAC ((((((....)))..))) | 37.6 °C | -11.7 kcal/mol
GGTGCCGAAAGGCGGACC ((((((....)))..))) | 45.7 °C | -13.9 kcal/mol
GATCGCCAAGCGATC ((((((...)))))) | 67.5 °C | -29.8 kcal/mol
GGTTCTCGAAAGAGCACC (((.(((....))).))) | 45.9 °C | -31.1 kcal/mol

Sequence | Tm [1] | folding enthalpy [2]
GTAGGCCGAAAGGCTAC (((.(((....)))))) | 50.6 °C | -15.1 kcal/mol
GTTATTGAAAAATAAC ((((((....)))))) | 37.5 °C | -25 kcal/mol
GCCACAGGAAACCATGGC ((((..(....)..)))) | 33.3 °C | -22.8 kcal/mol
GCGGACGAAAGTCGACGC ((((((....)))..))) | 54.8 °C | -27.3 kcal/mol
GACACAGGAAACCGTGTC (((((.(....).))))) | 48.4 °C | -41.1 kcal/mol
GATCTAAAAATAGATC ((((((....)))))) | 28.2 °C | -10.6 kcal/mol
GCGCTAGGAAACTAACGC (((.(((....))).))) | 45.5 °C | -29.9 kcal/mol
GAATGACGAAAGTCCTTC (((.(((....))).))) | 38.5 °C | -26.7 kcal/mol
GGTAGGGCGAAAGCCACC (((..(((....)))))) | 41.9 °C | -14 kcal/mol
GATCACAACCGTGATC ((((((....)))))) | 57.2 °C | -39.2 kcal/mol
GAATGAGGAAACTCACTC ((.((((....)))).)) | 26 °C | -11.2 kcal/mol
GGTTTGTCGAAAGACACC (((..(((....)))))) | 31.2 °C | -10.9 kcal/mol
GCCAGGCGAAAGCCAAGC ((..(((....)))..)) | 44.8 °C | -13.3 kcal/mol
GAGAGCGCGAAAGCGCTC (((..(((....)))))) | 63.2 °C | -6.4 kcal/mol
GTATCCGAAAGGATTAC ((((((....))).))) | 41 °C | -13.7 kcal/mol
GCGAAAACGAAAGTTCGC (((..(((....)))))) | 51.6 °C | -30.4 kcal/mol
GTCCGAGGAAACTTGGGC (.((.((....)).)).) | 41 °C | -27.9 kcal/mol
GATTGCGAAAGCAGGATC ((((((....)))..))) | 30.1 °C | -10.9 kcal/mol
GAAGGCCGAAAGGCTTC (((.(((....)))))) | 48.7 °C | -15.6 kcal/mol
CTACCGAAAGGTAG (((((....))))) | 57.9 °C | -23.2 kcal/mol
GATCAGCGGACTGATC ((((((....)))))) | 50.3 °C | -33.9 kcal/mol
GCACTGCGAAAGCCATGC (((..((....))..))) | 38.1 °C | -14.7 kcal/mol
GTTGGTACGAAAGTAAAC (((..(((....)))))) | 34.6 °C | -19.1 kcal/mol
